According to ChEMBL document CHEMBL2157880, “Synthesis, antimycobacterial and antibacterial activity of ciprofloxacin derivatives containing a N-substituted benzyl moiety” (2012):
Values after ≈ are worked out from the molar mass of the structure shown.

Experiments:
Format in all cases: functional
Klebsiella pneumoniae [1] = experiment: Antibacterial activity against Klebsiella pneumoniae 10-2 after 18 to 24 hrs by NCCLS method
How it was run: (§1)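 Standard NCCLS (M100-S11) MIC testing against Gram-positive and Gram-negative strains. Plates were incubated at 35 °C for 18–24 h. The MIC was read as the lowest concentration giving complete inhibition of visible bacterial growth.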

Klebsiella pneumoniae [2] = experiment: Antibacterial activity against extended spectrum beta-lactamases producing Klebsiella pneumoniae 10-1 after 18 to 24 hrs by NCCLS method; how it was run: as §1
[3] = test system: Staphylococcus epidermidis; experiment: Antibacterial activity against methicillin-sensitive Staphylococcus epidermidis 10-15 after 18 to 24 hrs by NCCLS method
How it was run: (§2)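 Incubated at 35 °C for 18–24 h under NCCLS (M100-S11) standards. MIC was read as the lowest concentration giving complete inhibition of visible bacterial growth.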

Staphylococcus aureus [4] = experiment: Antibacterial activity against methicillin-sensitive Staphylococcus aureus 10-11 after 18 to 24 hrs by NCCLS method; how it was run: as §1
Escherichia coli [5] = experiment: Antibacterial activity against extended spectrum beta-lactamases producing Escherichia coli 10-4 after 18 to 24 hrs by NCCLS method; how it was run: as §1
Pseudomonas aeruginosa [6] = experiment: Antibacterial activity against Pseudomonas aeruginosa 10-9 after 18 to 24 hrs by NCCLS method; how it was run: as §1
Staphylococcus aureus [7] = experiment: Antibacterial activity against methicillin-resistant Staphylococcus aureus 10-15 after 18 to 24 hrs by NCCLS method; how it was run: as §2
Streptococcus pneumoniae [8] = experiment: Antibacterial activity against Streptococcus pneumoniae 10-6 after 18 to 24 hrs by NCCLS method; how it was run: as §1
Escherichia coli [9] = experiment: Antibacterial activity against Escherichia coli ATCC 25922 after 18 to 24 hrs by NCCLS method; how it was run: as §1
Escherichia coli [10] = experiment: Antibacterial activity against Escherichia coli 10-2 after 18 to 24 hrs by NCCLS method; how it was run: as §1
Pseudomonas aeruginosa [11] = experiment: Antibacterial activity against Pseudomonas aeruginosa 10-12 after 18 to 24 hrs by NCCLS method; how it was run: as §1
[12] = test system: Mycobacterium tuberculosis; experiment: Antimycobacterial activity against Mycobacterium tuberculosis H37Rv ATCC 27294 by microplate alamar blue assay
How it was run: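 Microplate Alamar Blue fluorescence assay on strain H37Rv ATCC 27294. MIC was the lowest concentration cutting fluorescence by ≥90% against the mean of replicate bacterium-only controls.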

[13] = test system: Staphylococcus epidermidis; experiment: Antibacterial activity against methicillin-resistant Staphylococcus epidermidis 10-13 after 18 to 24 hrs by NCCLS method; how it was run: as §2
Escherichia coli [14] = experiment: Antibacterial activity against extended spectrum beta-lactamases producing Escherichia coli 10-2 after 18 to 24 hrs by NCCLS method; how it was run: as §1
Klebsiella pneumoniae [15] = experiment: Antibacterial activity against Klebsiella pneumoniae 10-3 after 18 to 24 hrs by NCCLS method; how it was run: as §1
Klebsiella pneumoniae [16] = experiment: Antibacterial activity against extended spectrum beta-lactamases producing Klebsiella pneumoniae 10-3 after 18 to 24 hrs by NCCLS method; how it was run: as §1
Escherichia coli [17] = experiment: Antibacterial activity against Escherichia coli 10-3 after 18 to 24 hrs by NCCLS method; how it was run: as §1
Enterococcus faecium [18] = experiment: Antibacterial activity against Enterococcus faecium 10-6 after 18 to 24 hrs by NCCLS method; how it was run: as §1
Escherichia coli [19] = experiment: Antibacterial activity against Escherichia coli 10-1 after 18 to 24 hrs by NCCLS method; how it was run: as §1
Staphylococcus aureus [20] = experiment: Antibacterial activity against Staphylococcus aureus ATCC 2592 after 18 to 24 hrs by NCCLS method; how it was run: as §1
Pseudomonas aeruginosa [21] = experiment: Antibacterial activity against Pseudomonas aeruginosa 10-20 after 18 to 24 hrs by NCCLS method; how it was run: as §1
Enterococcus faecalis [22] = experiment: Antibacterial activity against Enterococcus faecalis 10-7 after 18 to 24 hrs by NCCLS method; how it was run: as §1
Pseudomonas aeruginosa [23] = experiment: Antibacterial activity against Pseudomonas aeruginosa 10-18 after 18 to 24 hrs by NCCLS method; how it was run: as §1
Staphylococcus aureus [24] = experiment: Antibacterial activity against methicillin-resistant Staphylococcus aureus 10-11 after 18 to 24 hrs by NCCLS method; how it was run: as §2
Pseudomonas aeruginosa [25] = experiment: Antibacterial activity against Pseudomonas aeruginosa 10-15 after 18 to 24 hrs by NCCLS method; how it was run: as §1
[26] = test system: Staphylococcus epidermidis; experiment: Antibacterial activity against methicillin-resistant Staphylococcus epidermidis 10-10 after 18 to 24 hrs by NCCLS method; how it was run: as §2
Enterococcus faecalis [27] = experiment: Antibacterial activity against Enterococcus faecalis 10-5 after 18 to 24 hrs by NCCLS method; how it was run: as §1
Staphylococcus aureus [28] = experiment: Antibacterial activity against methicillin-sensitive Staphylococcus aureus 10-14 after 18 to 24 hrs by NCCLS method; how it was run: as §1
Enterococcus faecium [29] = experiment: Antibacterial activity against Enterococcus faecium 10-9 after 18 to 24 hrs by NCCLS method; how it was run: as §1
Escherichia coli [30] = experiment: Antibacterial activity against extended spectrum beta-lactamases producing Escherichia coli 10-3 after 18 to 24 hrs by NCCLS method; how it was run: as §1
Pseudomonas aeruginosa [31] = experiment: Antibacterial activity against Pseudomonas aeruginosa 10-5 after 18 to 24 hrs by NCCLS method; how it was run: as §1
Klebsiella pneumoniae [32] = experiment: Antibacterial activity against extended spectrum beta-lactamases producing Klebsiella pneumoniae 10-2 after 18 to 24 hrs by NCCLS method; how it was run: as §1
Staphylococcus aureus [33] = experiment: Antibacterial activity against methicillin-resistant Staphylococcus aureus 10-13 after 18 to 24 hrs by NCCLS method; how it was run: as §2
Staphylococcus aureus [34] = experiment: Antibacterial activity against methicillin-sensitive Staphylococcus aureus 10-13 after 18 to 24 hrs by NCCLS method; how it was run: as §1
Streptococcus pneumoniae [35] = experiment: Antibacterial activity against Streptococcus pneumoniae 10-1 after 18 to 24 hrs by NCCLS method; how it was run: as §1
[36] = test system: Staphylococcus epidermidis; experiment: Antibacterial activity against methicillin-sensitive Staphylococcus epidermidis 10-11 after 18 to 24 hrs by NCCLS method; how it was run: as §1
Klebsiella pneumoniae [37] = experiment: Antibacterial activity against Klebsiella pneumoniae 10-4 after 18 to 24 hrs by NCCLS method; how it was run: as §1
Enterococcus faecalis [38] = experiment: Antibacterial activity against Enterococcus faecalis 10-6 after 18 to 24 hrs by NCCLS method; how it was run: as §1

Row | Compound | MIC (Klebsiella pneumoniae [1]) | MIC (Klebsiella pneumoniae [2]) | MIC [3] | MIC (Staphylococcus aureus [4]) | MIC (Escherichia coli [5]) | MIC (Pseudomonas aeruginosa [6]) | MIC (Staphylococcus aureus [7]) | MIC (Streptococcus pneumoniae [8]) | MIC (Escherichia coli [9]) | MIC (Escherichia coli [10]) | MIC (Pseudomonas aeruginosa [11]) | MIC [12] | MIC [13] | MIC (Escherichia coli [14]) | MIC (Klebsiella pneumoniae [15]) | MIC (Klebsiella pneumoniae [16]) | MIC (Escherichia coli [17]) | MIC (Enterococcus faecium [18]) | MIC (Escherichia coli [19]) | MIC (Staphylococcus aureus [20]) | also measured
1 | COc1cccc(CN2CCN(c3cc4c(cc3F)c(=O)c(C(=O)O)cn4C3CC3)CC2)c1OC | > 128 µg/mL | > 128 µg/mL | 8 µg/mL (≈ 16.6 µM) | 0.03 µg/mL (≈ 0.0623 µM) | 128 µg/mL (≈ 266 µM) | 64 µg/mL (≈ 133 µM) | 16 µg/mL (≈ 33.2 µM) | 32 µg/mL (≈ 66.5 µM) | 0.5 µg/mL (≈ 1.04 µM) | 32 µg/mL (≈ 66.5 µM) | 32 µg/mL (≈ 66.5 µM) | 2 µg/mL (≈ 4.15 µM) | 32 µg/mL (≈ 66.5 µM) | > 128 µg/mL | 16 µg/mL (≈ 33.2 µM) | > 128 µg/mL | > 128 µg/mL | 4 µg/mL (≈ 8.31 µM) | > 128 µg/mL | 0.06 µg/mL (≈ 0.125 µM) | MIC (Pseudomonas aeruginosa [21]): 128 µg/mL (≈ 266 µM); MIC (Enterococcus faecalis [22]): 32 µg/mL (≈ 66.5 µM); MIC (Pseudomonas aeruginosa [23]): 64 µg/mL (≈ 133 µM); MIC (Staphylococcus aureus [24]): 16 µg/mL (≈ 33.2 µM); MIC (Pseudomonas aeruginosa [25]): 32 µg/mL (≈ 66.5 µM); MIC [26]: 8 µg/mL (≈ 16.6 µM); MIC (Enterococcus faecalis [27]): 8 µg/mL (≈ 16.6 µM); MIC (Staphylococcus aureus [28]): 0.125 µg/mL (≈ 0.26 µM); MIC (Enterococcus faecium [29]): 32 µg/mL (≈ 66.5 µM); MIC (Escherichia coli [30]): > 128 µg/mL; MIC (Pseudomonas aeruginosa [31]): 32 µg/mL (≈ 66.5 µM); MIC (Klebsiella pneumoniae [32]): > 128 µg/mL; MIC (Staphylococcus aureus [33]): 32 µg/mL (≈ 66.5 µM); MIC (Staphylococcus aureus [34]): 0.03 µg/mL (≈ 0.0623 µM); MIC (Streptococcus pneumoniae [35]): 2 µg/mL (≈ 4.15 µM); MIC [36]: 0.25 µg/mL (≈ 0.519 µM); MIC (Klebsiella pneumoniae [37]): > 128 µg/mL; MIC (Enterococcus faecalis [38]): > 128 µg/mL
2 | COc1ccc(CN2CCN(c3cc4c(cc3F)c(=O)c(C(=O)O)cn4C3CC3)CC2)cc1OC | > 128 µg/mL | > 128 µg/mL | 8 µg/mL (≈ 16.6 µM) | 0.125 µg/mL (≈ 0.26 µM) | 64 µg/mL (≈ 133 µM) | 64 µg/mL (≈ 133 µM) | 16 µg/mL (≈ 33.2 µM) | 32 µg/mL (≈ 66.5 µM) | 0.5 µg/mL (≈ 1.04 µM) | 16 µg/mL (≈ 33.2 µM) | 32 µg/mL (≈ 66.5 µM) | 16 µg/mL (≈ 33.2 µM) | 32 µg/mL (≈ 66.5 µM) | > 128 µg/mL | 16 µg/mL (≈ 33.2 µM) | > 128 µg/mL | 64 µg/mL (≈ 133 µM) | 4 µg/mL (≈ 8.31 µM) | > 128 µg/mL | 0.125 µg/mL (≈ 0.26 µM) | MIC (Pseudomonas aeruginosa [21]): 128 µg/mL (≈ 266 µM); MIC (Enterococcus faecalis [22]): 64 µg/mL (≈ 133 µM); MIC (Pseudomonas aeruginosa [23]): 64 µg/mL (≈ 133 µM); MIC (Staphylococcus aureus [24]): 32 µg/mL (≈ 66.5 µM); MIC (Pseudomonas aeruginosa [25]): 32 µg/mL (≈ 66.5 µM); MIC [26]: 8 µg/mL (≈ 16.6 µM); MIC (Enterococcus faecalis [27]): 8 µg/mL (≈ 16.6 µM); MIC (Staphylococcus aureus [28]): 0.25 µg/mL (≈ 0.519 µM); MIC (Enterococcus faecium [29]): 64 µg/mL (≈ 133 µM); MIC (Escherichia coli [30]): > 128 µg/mL; MIC (Pseudomonas aeruginosa [31]): 32 µg/mL (≈ 66.5 µM); MIC (Klebsiella pneumoniae [32]): > 128 µg/mL; MIC (Staphylococcus aureus [33]): 64 µg/mL (≈ 133 µM); MIC (Staphylococcus aureus [34]): 0.125 µg/mL (≈ 0.26 µM); MIC (Streptococcus pneumoniae [35]): 2 µg/mL (≈ 4.15 µM); MIC [36]: 4 µg/mL (≈ 8.31 µM); MIC (Klebsiella pneumoniae [37]): > 128 µg/mL; MIC (Enterococcus faecalis [38]): > 128 µg/mL
3 | COc1ccc(CN2CCN(c3cc4c(cc3F)c(=O)c(C(=O)O)cn4C3CC3)CC2)c(Cl)c1OC | > 128 µg/mL | > 128 µg/mL | 32 µg/mL (≈ 62 µM) | 0.5 µg/mL (≈ 0.969 µM) | > 128 µg/mL | 128 µg/mL (≈ 248 µM) | 64 µg/mL (≈ 124 µM) | 64 µg/mL (≈ 124 µM) | 1 µg/mL (≈ 1.94 µM) | 32 µg/mL (≈ 62 µM) | 64 µg/mL (≈ 124 µM) | 2 µg/mL (≈ 3.88 µM) | 32 µg/mL (≈ 62 µM) | > 128 µg/mL | 32 µg/mL (≈ 62 µM) | > 128 µg/mL | > 128 µg/mL | 4 µg/mL (≈ 7.75 µM) | > 128 µg/mL | 0.06 µg/mL (≈ 0.116 µM) | MIC (Pseudomonas aeruginosa [21]): 64 µg/mL (≈ 124 µM); MIC (Enterococcus faecalis [22]): 32 µg/mL (≈ 62 µM); MIC (Pseudomonas aeruginosa [23]): 128 µg/mL (≈ 248 µM); MIC (Staphylococcus aureus [24]): 64 µg/mL (≈ 124 µM); MIC (Pseudomonas aeruginosa [25]): 64 µg/mL (≈ 124 µM); MIC [26]: 32 µg/mL (≈ 62 µM); MIC (Enterococcus faecalis [27]): 8 µg/mL (≈ 15.5 µM); MIC (Staphylococcus aureus [28]): 0.5 µg/mL (≈ 0.969 µM); MIC (Enterococcus faecium [29]): 32 µg/mL (≈ 62 µM); MIC (Escherichia coli [30]): > 128 µg/mL; MIC (Pseudomonas aeruginosa [31]): 64 µg/mL (≈ 124 µM); MIC (Klebsiella pneumoniae [32]): > 128 µg/mL; MIC (Staphylococcus aureus [33]): 128 µg/mL (≈ 248 µM); MIC (Staphylococcus aureus [34]): 0.5 µg/mL (≈ 0.969 µM); MIC (Streptococcus pneumoniae [35]): 2 µg/mL (≈ 3.88 µM); MIC [36]: 1 µg/mL (≈ 1.94 µM); MIC (Klebsiella pneumoniae [37]): > 128 µg/mL; MIC (Enterococcus faecalis [38]): 64 µg/mL (≈ 124 µM)
